Screens deposited in PubChem BioAssay by several laboratories.
An excerpt weighted towards active compounds, which were near 2% of everything screened.
CXCR6 block = CXCR6 receptor inhibitors, primary screen, cell-based, beta-arrestin, luminescence, CHO-K1 PathHunter, 1536-well | actives 0.36% (n = 360,000) | inhibition, % at 20 µM | C-X-C chemokine receptor type 6 (Homo sapiens), O00574; in the data active = inhibition above about 34%, passing the limit was not always enough;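 note: antagonist mode with CXCL16 agonist at 10 nM final; 0% = 10 nM CXCL16 with DMSO and 100% = unstimulated wells without agonist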
EBI2 block = EBI2 receptor antagonists, beta-arrestin recruitment, primary screen, cell-based, luminescence, 7a,25-OHC stimulation, uHTS | actives 0.81% (n = 360,000) | 7a,25-OHC stimulated | inhibition, % at 5 µM | G-protein coupled receptor 183 (Homo sapiens), P32249; in the data active = inhibition above about 38%;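 note: enzyme fragment complementation signal reports receptor beta-arrestin coupling in cells; 0% = agonist plus DMSO wells and 100% = wells without agonist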
Target sequence (P32249 whole entry, looked up, the tested form may be a part): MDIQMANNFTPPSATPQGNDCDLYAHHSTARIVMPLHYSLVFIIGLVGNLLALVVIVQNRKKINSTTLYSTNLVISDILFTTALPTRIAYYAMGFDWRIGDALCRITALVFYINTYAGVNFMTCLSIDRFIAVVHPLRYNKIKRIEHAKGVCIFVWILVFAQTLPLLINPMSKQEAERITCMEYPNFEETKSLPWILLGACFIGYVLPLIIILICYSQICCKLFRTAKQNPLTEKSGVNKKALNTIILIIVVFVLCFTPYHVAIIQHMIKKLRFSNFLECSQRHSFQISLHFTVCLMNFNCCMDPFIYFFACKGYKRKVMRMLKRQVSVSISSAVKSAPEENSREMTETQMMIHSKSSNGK
FXN GAA850 act = FXN promoter activators, primary screen, cell-based, luciferase luminescence, HEK293 lucGAA850 | HEK293 lucGAA850 FXN promoter luciferase reporter, 24 h; percent of 10 µM SAHA response | activation, % at 6 µM | actives 0.56% (n = 360,000) | AID 540364, 2011;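 active = activation above the average of all compounds screened plus 3 SD, cutoff fixed separately per campaign, cut at about 7.5% in these data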;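 note: 0% = DMSO wells and 100% = 10 µM SAHA wells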
APJ agonist = agonists of human apelin receptor APJ, primary screen, CHO-K1 cells, PathHunter beta-arrestin, luminescence | AID 2520, 2010 | activation, % at 20 µM | 0% DMSO wells, 100% apelin | P35414 | actives 0.11% (n = 330,000);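 active = activation more than six SD over the plate average, tested at 20 µM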;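 note: 0% = DMSO alone and 100% = apelin-13 at 10 nM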
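Assay system: CHO-K1 APJ beta-arrestin complementation cell line / Compound: single test compound dose, 20 µM final, 1% DMSO / Times: overnight seeding, 90 min compound at 25 °C, 1 h detection / Technique: beta-gal luminescence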
APJ antag = antagonists of human apelin receptor APJ, primary screen, CHO-K1 cells, beta-arrestin complementation, luminescence; P35414; inhibition, % at 20 µM; actives 0.32% (n = 330,000);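 active = inhibition above about 40% at 20 µM, limit read from the data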;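 note: cells challenged with 10 nM apelin-13 agonist together with compound; plate controls were apelin-13 plus DMSO wells for no effect and DMSO wells lacking apelin-13 for full effect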
CCR6 antag = CCR6 receptor antagonists, primary screen, cell-based, CHO-K1, luminescence, beta-arrestin, uHTS; C-C chemokine receptor type 6 (Homo sapiens), P51684; CHO-K1 CCR6 PathHunter beta-arrestin, CCL20-stimulated; inhibition, % at 20 µM; actives 0.49% (n = 340,000); AID 493098, 2011;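 active = compounds whose inhibition of the agonist-driven luminescence signal at 20 µM reaches about 50%, limit read from the data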;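 note: cells stimulated with CCL20 at 14 nM final; plate controls were DMSO with CCL20 for no effect and DMSO without agonist for full effect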
Target sequence (P51684 whole entry, looked up): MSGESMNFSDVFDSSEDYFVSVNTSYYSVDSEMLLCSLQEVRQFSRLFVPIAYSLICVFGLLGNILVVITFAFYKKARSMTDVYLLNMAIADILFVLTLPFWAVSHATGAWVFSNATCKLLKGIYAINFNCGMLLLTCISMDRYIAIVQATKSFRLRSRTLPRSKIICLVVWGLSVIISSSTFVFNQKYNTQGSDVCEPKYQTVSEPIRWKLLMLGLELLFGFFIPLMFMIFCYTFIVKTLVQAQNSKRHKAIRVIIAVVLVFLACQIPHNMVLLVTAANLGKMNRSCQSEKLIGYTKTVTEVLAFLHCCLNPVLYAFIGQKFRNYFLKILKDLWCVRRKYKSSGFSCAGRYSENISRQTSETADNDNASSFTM
GAA30 counter = GAA30 FXN promoter activators, confirmation, counter-screen for GAA850 frataxin promoter activator project, cell-based, luminescence, HEK293, lucGAA30, triplicate; HEK293 lucGAA30 FXN promoter luciferase, 24 h; DMSO = 0%, 5 µM ipriflavone = 100%; AID 588350, 2011; activation, % at 6 µM; actives 66% (n = 1,900); shares compounds with FXN GAA850 act;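 active = mean activation above the mean of solvent-only control wells plus 3 SD, cut at about 22% in these data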;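 note: counterscreen of GAA850 promoter hits where activity marks nonselective or luminescence artifacts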
GAA850 confirm = FXN GAA850 promoter activators in reporter cells, confirmation, cell-based, luminescence, HEK293 lucGAA850, triplicate | shares compounds with FXN GAA850 act | HEK293 lucGAA850 FXN promoter luciferase reporter, 24 h; 100% = activation by SAHA | activation, % at 6 µM | actives 86% (n = 1,900) | AID 588351, 2011;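 active = mean activation above a set limit taken from the primary screen, cut at about 8% in these data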;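 note: 0% = DMSO wells and 100% = 10 µM SAHA wells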
An asterisk follows results filed as active; · = no result given.

SMILES	CXCR6 block	EBI2 block	FXN GAA850 act	APJ agonist	APJ antag	CCR6 antag	GAA30 counter	GAA850 confirm
CCC(CC)C(=O)N(C)c1c(C)nc2c(OCc3ccccc3C)cccn12	1.3	-1.2	-3.4	·	·	·	·	·
Oc1[nH]c2ccccc2c1N=NC(=S)NCC1CCCO1 (centres undefined)	6.3	3.0	-1.3	-2.2	35.0	23.5	·	·
C=C1CCN(C(CC(C)C)C(=O)OC)S(=O)(=O)c2ccccc21 (centres undefined)	7.9	3.5	-0.3	-5.7	-0.3	13.4	·	·
Cc1ccc2nc(-c3ccc(NS(=O)(=O)c4ccc(F)c(F)c4)cc3)sc2c1	-11.4	1.2	10.2*	·	·	6.4	108.3*	35.1*
COc1cc(/C=C(/C#N)c2nc3ccccc3[nH]2)ccc1OCC(=O)Nc1ccccc1C	1.8	5.0	-13.4	18.6	-2.9	-0.6	·	·
COC(=O)c1ccc(CSc2ncnc3c2sc2nc(N4CCOCC4)c4c(c23)CCCC4)o1	12.7	29.9	13.3*	-0.5	14.7	12.5	11.6	15.2*
O=C(Nc1cc2c(cc1Cl)-c1ccc([N+](=O)[O-])cc1C2=NO)C(F)(F)F	6.0	-5.0	-0.9	·	·	20.6	·	·
CCN1CCN(C(=O)c2cc(COc3ccc(F)c(F)c3)on2)[C@@H](C)C1=O	-0.5	-4.5	1.7	·	·	·	·	·
O=C(NCCCn1ccnc1)c1cc(-c2cccs2)on1	5.2	-2.6	41.4*	-4.2	4.0	2.9	158.6*	114.3*
CN(c1ccc(Cl)cc1)c1cc2c(c3c1ccn3C)C1CCC2O1 (centres undefined)	3.6	7.3	·	·	·	·	·	·
Cc1cccc(OCCOC(=O)C2CCN(S(=O)(=O)c3ccc(C)c(C)c3)CC2)c1	12.9	22.4	1.3	-0.6	-12.6	26.4	·	·
COc1ccc(Nc2nccc(-c3cccc(N)c3)n2)cc1	-2.2	2.4	13.1*	2.1	-17.6	18.2	130.5*	100.4*
COc1ccc(NC(=O)CSCc2cc(=O)n3cc(C)sc3n2)cc1	0.8	-21.6	-0.3	-0.3	-11.9	5.4	·	·
CC(c1ccccc1)C(CC(=O)O)C(=O)Nc1ccc(Cl)c(Cl)c1 (centres undefined)	-9.6	-2.5	0.8	-0.7	-25.6	7.5	·	·
Cc1cccc(N2CCN(C(=O)c3ccc4nc[nH]c4c3)CC2)c1C	-1.7	-64.4	0.4	-2.5	11.7	-3.6	·	·
Cc1cc(C)nc(Nc2n[nH]c(-c3ccc(C(C)(C)C)cc3)n2)n1	7.3	24.3	-0.8	-2.5	-5.4	9.5	·	·
CCCc1ccc(-c2ccc(-c3noc(-c4ccncc4)n3)cc2)nc1	-1.6	20.1	-0.5	0.9	4.1	19.3	·	·
N#Cc1ccc(Nc2nc(-c3ccccc3)cs2)cc1	-15.0	27.1	·	·	·	·	·	·
COc1cccc(S(=O)(=O)N(C)C[C@@H]2OCc3cn(nn3)CCCC(=O)N([C@@H](C)CO)C[C@H]2C)c1	4.1	-7.5	-1.0	·	·	·	·	·
CCOc1ccc(Cl)cc1-c1cc(C(=O)Nc2ccc(F)cc2)[nH]n1	-11.4	27.7	-4.7	·	·	·	·	·
O=C(Cn1ncc(Cl)c(Cl)c1=O)N1CCN(S(=O)(=O)c2ccc3ccccc3c2)CC1	21.5	42.2	9.7*	-1.7	14.4	5.3	-63.0	16.4*
COCCCNc1nc2c(-c3ccc(C)cc3)nnn2c2ccccc12	-6.7	-3.7	7.7*	0.4	8.0	3.8	92.4*	39.4*
COc1ccc(CN2CCC[C@]3(N[C@H](c4ccc(C(F)(F)F)cc4)[C@@H]4C(=O)N(C)C(=O)[C@@H]43)C2=O)cc1	0.3	1.4	0.7	·	·	·	·	·
COc1ccc(NC(=S)Nc2ccccn2)c(OC)c1	4.7	-6.2	8.1*	4.6	0.7	18.2	107.0*	46.0*
O=C(O)c1ccccc1N/N=C/c1cc(Br)cc(Br)c1O	5.2	1.8	9.3*	-5.0	11.8	15.2	134.8*	42.3*
SMILES	CXCR6 block	EBI2 block	FXN GAA850 act	APJ agonist	APJ antag	CCR6 antag	GAA30 counter	GAA850 confirm
COc1ccc2nc(SC(C(=O)c3ccccc3)c3ccccc3)nc(C)c2c1 (centres undefined)	14.8	18.7	11.2*	-2.4	6.9	21.1	20.0	19.2*
O=C(C=C=Nc1ccccc1)C(=O)N=C=Cc1ccccc1	20.7	-7.3	8.7*	-6.0	-4.2	35.8	27.1*	29.2*
CCOC(=O)c1[nH]cnc1C(=O)N1CCC(C)CC1	7.8	-10.2	2.0	-2.3	4.9	10.2	·	·
CC(C)c1ccccc1NC(=O)Nc1nnc([C@H]2C[C@H](O)[C@@H](CO)O2)s1	-3.9	0.4	0.6	·	·	·	·	·
CCOC(=O)C(=O)C1=C(N2CCOCC2)/C(=C\c2ccc(F)cc2)CC1	10.2	-18.2	7.6*	-3.8	17.8	12.3	17.9	9.0*
CC(CC(=O)N1CCc2ccccc21)n1cccn1 (centres undefined)	-2.4	-0.2	2.1	-0.7	10.3	3.9	·	·
CC(C)C[C@@]12C(=O)N(c3cccc(F)c3)C(=O)N1[C@H](c1ccc(F)cc1)[C@@H]1C(=O)N(C3CCCCC3)C(=O)[C@@H]12	-3.2	7.4	11.8*	-0.6	4.8	-13.5	18.4	13.6*
CCOc1ccc(C2C(C(=O)c3ccc(C)o3)=C(O)C(=O)N2c2nc(C)c(C(=O)OC)s2)cc1 (centres undefined)	11.5	-15.3	7.6*	-2.2	14.2	1.2	33.5*	18.1*
CCN(CC)S(=O)(=O)c1ccc(Nc2nc3ccccc3n3nnnc23)cc1	3.8	22.9	7.8*	3.0	-25.5	2.1	90.4*	35.9*
Cn1c(=O)c2cc(NC(=O)NCc3ccc(F)cc3)ccc2n1C	-15.5	-15.1	0.9	·	·	·	·	·
C=C1C(=O)O[C@H]2[C@H]1[C@H](OC(=O)/C(C)=C\C)C[C@]1(CO1)[C@@H]1[C@H](OC(C)=O)C=C(C)[C@]21O	-11.4	6.2	11.9*	·	·	15.0	4.3	17.3*
Cc1nonc1C(=O)N/N=C/c1ccc(O)c(O)c1	-6.3	-11.5	9.4*	-0.2	-5.6	7.2	29.6*	8.4*
CCCCC1(CC(=O)OCC)C(=O)N(c2ccccc2)N(c2ccccc2)C1=O	-0.7	7.0	9.1*	0.3	1.8	8.8	14.1	9.7*
